How the values were obtained:
[1] = test system: Mus musculus; test: In Vivo detection in Mice plasma after oral administration of 41.63 mg/kg detected in the form of AZT after 1 hr; assay type: functional, organism-based; design: dose 41.63 mg/kg
[2] = test system: Mus musculus; test: In Vivo detection in Mice plasma after oral administration of 41.63 mg/kg detected in the form of AZT after 8 hr; assay type: functional, organism-based; design: dose 41.63 mg/kg
[3] = test system: Mus musculus; test: In Vivo detection in Mice brains after oral administration of 41.63 mg/kg detected in the form of AZT 5`-P after 1 hr; assay type: functional
[4] = test system: Mus musculus; test: In Vivo detection in Mice plasma after oral administration of 41.63 mg/kg detected in the form of AZT phosphodiester 2 after 24 hr; assay type: functional, organism-based; design: dose 41.63 mg/kg
[5] = test system: Mus musculus; test: In Vivo detection of total AZT in Mice plasma after oral administration of 41.63 mg/kg after 8 hr; assay type: functional, organism-based; design: dose 41.63 mg/kg
How it was run: (§1)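 Male Swiss mice (18–20 g, six weeks old) given the test substance or vehicle ([…]) by gavage as a 3 mM solution (1.5 µmol/mouse). Aortic blood was collected into heparinized tubes at 0.5–48 h and centrifuged at 13000g for 10 min. Plasma was stored at -22 °C and analysed by HPLC. Three mice were used per time point, in triplicate. Values were not corrected for recovery.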

[6] = test system: Mus musculus; test: In Vivo detection in Mice brains after oral administration of 20 mg/kg detected in the form of AZT phosphodiester 2 after 48 hr; assay type: functional
[7] = test system: Mus musculus; test: In Vivo detection in Mice plasma after oral administration of 41.63 mg/kg detected in the form of AZT after 2 hr; assay type: functional, organism-based; design: dose 41.63 mg/kg
[8] = test system: Mus musculus; test: In Vivo detection in Mice brains after oral administration of 41.63 mg/kg detected in the form of AZT after 8 hr; assay type: functional
[9] = test system: Mus musculus; test: In Vivo detection in Mice plasma after oral administration of 41.63 mg/kg detected in the form of AZT 5`-P after 1 hr; assay type: functional, organism-based; design: dose 41.63 mg/kg
[10] = organism: Mus musculus; test: Concentration of external nucleoside in mouse brain; assay type: functional
How it was run: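 Male Swiss mice (6 weeks, 18–20 g) dosed by oral gavage in saline vehicle at 20 mg/kg AZT or molar equivalent (3 mM, 1.5 µmol/mouse). Brains taken 0.5–48 h post-dose, homogenized in acetonitrile–water 3:1, centrifuged, lyophilized and filtered. Analysed by column-switching C18 HPLC with diode-array detection against spiked standards and vehicle controls. Three mice per time point, triplicates; not recovery-corrected.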

[11] = test system: Mus musculus; test: In Vivo detection of total AZT in Mice brains after oral administration of 41.63 mg/kg after 48 hr; assay type: functional
How it was run: (§2)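 Male Swiss mice (18–20 g) dosed orally with a 3 mM solution in […] vehicle; decapitated at 0.5–48 h. Brains were homogenized in acetonitrile-water (3:1), centrifuged at 6000g for 40 min at 4 °C, lyophilized, redissolved in water and filtered (0.45 µm). Reversed-phase C18 column-switching HPLC with diode-array detection; standard spiking; vehicle-fed controls. Three mice per point, triplicates.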

[12] = test system: Mus musculus; test: In Vivo detection in Mice brains after oral administration of 41.63 mg/kg detected in the form of AZT after 48 hr; assay type: functional
[13] = test system: Mus musculus; test: In Vivo detection in Mice plasma after oral administration of 41.63 mg/kg detected in the form of AZT after 48 hr; assay type: functional, organism-based; design: dose 41.63 mg/kg
[14] = test system: Mus musculus; test: In Vivo detection in Mice plasma after oral administration of 58.33 mg/kg detected in the form of AZT phosphodiester 3 after 8 hr; assay type: functional, organism-based; design: dose 58.33 mg/kg; how it was run: as §1
[15] = test system: Mus musculus; test: In Vivo detection in Mice plasma after oral administration of 58.33 mg/kg detected in the form of AZT after 2 hr; assay type: functional, organism-based; design: dose 58.33 mg/kg
[16] = test system: Mus musculus; test: In Vivo detection in Mice brains after oral administration of 58.33 mg/kg detected in the form of AZT after 48 hr; assay type: functional
[17] = test system: Mus musculus; test: In Vivo detection in Mice plasma after oral administration of 58.33 mg/kg detected in the form of AZT after 1 hr; assay type: functional, organism-based; design: dose 58.33 mg/kg
[18] = test system: Mus musculus; test: In Vivo detection in Mice plasma after oral administration of 58.33 mg/kg detected in the form of AZT after 8 hr; assay type: functional, organism-based; design: dose 58.33 mg/kg; how it was run: as §1
[19] = test system: Mus musculus; test: In Vivo detection in Mice plasma after oral administration of 58.33 mg/kg detected in the form of AZT phosphodiester 2 after 48 hr; assay type: functional, organism-based; design: dose 58.33 mg/kg; how it was run: as §1
[20] = test system: Mus musculus; test: In Vivo detection in Mice plasma after oral administration of 58.33 mg/kg detected in the form of AZT phosphodiester 3 after 0.5 hr; assay type: functional, organism-based; design: dose 58.33 mg/kg; how it was run: as §1
[21] = test system: Mus musculus; test: In Vivo detection in Mice brains after oral administration of 58.33 mg/kg detected in the form of AZT 5`-P after 4 hr; assay type: functional
[22] = test system: Mus musculus; test: In Vivo detection in Mice brains after oral administration of 58.33 mg/kg detected in the form of AZT phosphodiester 3 after 8 hr; assay type: functional
[23] = test system: Mus musculus; test: In Vivo detection in Mice plasma after oral administration of 58.33 mg/kg detected in the form of AZT phosphodiester 3 after 4 hr; assay type: functional, organism-based; design: dose 58.33 mg/kg; how it was run: as §1
[24] = test system: Mus musculus; test: In Vivo detection of total AZT in Mice brains after oral administration of 58.33 mg/kg after 0.5 hr; assay type: functional; how it was run: as §2
[25] = test system: Mus musculus; test: In Vivo detection in Mice brains after oral administration of 58.33 mg/kg detected in the form of AZT after 4 hr; assay type: functional
[26] = test system: Mus musculus; test: In Vivo detection in Mice brains after oral administration of 58.33 mg/kg detected in the form of AZT 5`-P after 2 hr; assay type: functional
[27] = test system: Mus musculus; test: In Vivo detection in Mice brains after oral administration of 58.33 mg/kg detected in the form of AZT phosphodiester 2 after 1 hr; assay type: functional
[28] = test system: Mus musculus; test: In Vivo detection in Mice plasma after oral administration of 20 mg/kg detected in the form of AZT phosphodiester 2 after 0.5 hr; assay type: functional, organism-based; design: dose 20 mg/kg
[29] = test system: Mus musculus; test: In Vivo detection in Mice brains after oral administration of 58.33 mg/kg detected in the form of AZT phosphodiester 3 after 48 hr; assay type: functional
[30] = test system: Mus musculus; test: In Vivo detection in Mice plasma after oral administration of 58.33 mg/kg detected in the form of AZT phosphodiester 2 after 1 hr; assay type: functional, organism-based; design: dose 58.33 mg/kg; how it was run: as §1
[31] = test system: Mus musculus; test: In Vivo detection in Mice brains after oral administration of 58.33 mg/kg detected in the form of AZT phosphodiester 3 after 24 hr; assay type: functional
[32] = test system: Mus musculus; test: In Vivo detection in Mice brains after oral administration of 58.33 mg/kg detected in the form of AZT after 1 hr; assay type: functional
[33] = test system: Mus musculus; test: In Vivo detection in Mice brains after oral administration of 58.33 mg/kg detected in the form of AZT 5`-P after 1 hr; assay type: functional
[34] = test system: Mus musculus; test: In Vivo detection in Mice plasma after oral administration of 58.33 mg/kg detected in the form of AZT phosphodiester 2 after 8 hr; assay type: functional, organism-based; design: dose 58.33 mg/kg; how it was run: as §1
[35] = test system: Mus musculus; test: In Vivo detection in Mice plasma after oral administration of 58.33 mg/kg detected in the form of AZT after 0.5 hr; assay type: functional, organism-based; design: dose 58.33 mg/kg
[36] = test system: Mus musculus; test: In Vivo detection in Mice brains after oral administration of 58.33 mg/kg detected in the form of AZT phosphodiester 2 after 0.5 hr; assay type: functional
[37] = test system: Mus musculus; test: In Vivo detection in Mice plasma after oral administration of 58.33 mg/kg detected in the form of AZT 5`-P after 8 hr; assay type: functional, organism-based; design: dose 58.33 mg/kg
[38] = test system: Mus musculus; test: In Vivo detection in Mice plasma after oral administration of 58.33 mg/kg detected in the form of AZT 5`-P after 24 hr; assay type: functional, organism-based; design: dose 58.33 mg/kg

Compound: Cc1cn([C@H]2C[C@H](N=[N+]=[N-])[C@@H](COP(=O)(O)OCCO[C@H]3O[C@H](CO)[C@@H](O)[C@H](O)[C@@H]3O)O2)c(=O)[nH]c1=O
- Plasma content [1]: 18.3 nM ml-1
- Plasma content [2]: 0 nM ml-1
- Brain content [3]: 79.3 nmol/g
- Plasma content [4]: 0 nM ml-1
- Plasma content [5]: 5.7 nM ml-1
- Brain content [6]: 2.5 nM ml-1
- Plasma content [7]: 3.1 nM ml-1
- Brain content [8]: 0.9 nmol/g
- Plasma content [9]: 20 nM ml-1
- External nucleoside [10]: 8000 nM/g
- Brain content [11]: 51.8 nM ml-1
- Brain content [12]: 0.8 nmol/g
- Plasma content [13]: 0 nM ml-1

Compound: CCCCCCCCCCCCCCCCOP(=O)(OCCO[C@H]1O[C@H](CO)[C@@H](O)[C@H](O)[C@@H]1O)OCC1OC(n2cc(C)c(=O)[nH]c2=O)CC1N=[N+]=[N-] (stereo partly drawn)
- Plasma content [14]: 0 nM ml-1
- Plasma content [15]: 1.4 nM ml-1
- Brain content [16]: 1.1 nmol/g
- Plasma content [17]: 1.3 nM ml-1
- Plasma content [18]: 8.6 nM ml-1
- Plasma content [19]: 0 nM ml-1
- Plasma content [20]: 0 nM ml-1
- Brain content [21]: 114 nmol/g
- Brain content [22]: 0 nM ml-1
- Plasma content [23]: 0 nM ml-1
- Brain content [24]: 38.5 nM ml-1
- Brain content [25]: 1 nmol/g
- Brain content [26]: 133 nmol/g
- Brain content [27]: 8.5 nmol/g
- Plasma content [28]: 0 nM ml-1
- Brain content [29]: 0 nmol/g
- Plasma content [30]: 0 nM ml-1
- Brain content [31]: 0 nmol/g
- Brain content [32]: 1.5 nmol/g
- Brain content [33]: 147 nmol/g
- Plasma content [34]: 0 nM ml-1
- Plasma content [35]: 1.6 nM ml-1
- Brain content [36]: 0.3 nmol/g
- Plasma content [37]: 17.7 nM ml-1
- Plasma content [38]: 28.5 nM ml-1
